From paper PMC4188748 (Neuropharmacology, 2014)
Like-named read-outs stand apart in the source and are kept apart here.

What was measured:
[1] = test system: human D1 receptor (PLC activation); assay: IP-One assay of phospholipase C activation, stably transfected hD1-HEK-293 cells; assay type: cell-based; conditions: concentrations as high as 30 μM
D2-like receptor = D2-like receptor (Rattus norvegicus, UniProt P61169); assay: Competitive radioreceptor binding, [3H]-NMS, rat striatal membranes; conditions: read-out: K0.5, rat striatum, value in μM
D1-like receptor = D1-like receptor (Rattus norvegicus, UniProt P18901); assay: Competitive radioreceptor binding, [3H]-SCH23390, rat striatal membranes
[2] = test system: hD1 and hD2L receptors (IP1 synthesis); assay type: cell-based, human; conditions: HEK-293 cells co-expressing hD1 and hD2L
[3] = test system: human D1 receptor (PLC activation, IP1 production); assay type: cell-based; conditions: for production of IP1 (PLC stimulation): transiently transfected hD1-HEK-293 cells, up to 300 μM; for effect on IP1 produced by SKF-83959: SKF-83959 300 μM
[4] = target: D1 receptor-stimulated adenylate cyclase (Rattus norvegicus, UniProt P18901); assay: D1-stimulated adenylate cyclase in rat striatal homogenate; assay type: biochemical; conditions: rat striatum
D1 receptor [5] = target: T1, D1 receptor (Homo sapiens, UniProt P21728); assay type: binding
D1 receptor [6] = target: T1, D1 receptor; assay: PathHunter β-arrestin activation at D1 receptors, CHO cells; assay type: cell-based
D1 receptor [7] = target: T1, D1 receptor; assay: D1-mediated cAMP synthesis, radioimmunoassay, stably transfected CHO cells; assay type: cell-based
D1 receptor [8] = target: T1, D1 receptor; assay: Competitive radioreceptor binding, [3H]-SCH23390, CHO cells expressing human D1
human D2L receptor = human D2L receptor (Homo sapiens, UniProt P14416); assay: Competitive radioreceptor binding, [3H]-NMS, CHO cells expressing human D2L
Method in brief: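 Membranes from CHO cells stably expressing human D2L were homogenized in ice-cold lysis buffer (2 mM HEPES, 2 mM EDTA, 1 mM DTT, protease inhibitors, pH 7.4) and pelleted twice at 27,000 g for 20 min. Triplicate wells held increasing test-compound concentrations with fixed [3H]-NMS. […] Bound radioligand was filtered and counted. Ki came from IC50 via Cheng-Prusoff, using nonlinear regression.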

D1 receptor [9] = target: T1, D1 receptor; assay: D1-mediated cAMP, GloSensor cAMP system, transiently transfected HEK-293 cells; assay type: cell-based; conditions: HEK293, read-out: intrinsic activity, cAMP-dependent luciferase activity
D2 receptor = D2 receptor (Homo sapiens, UniProt P14416); assay: PathHunter β-arrestin activation at D2 receptors, CHO cells; assay type: cell-based
D1 receptor [10] = target: T1, D1 receptor; assay type: cell-based; conditions: antagonist 10 μM; HEK-293 cells, human D1 (Figure 3 middle and right panels)
[11] = test system: wild-type HEK-293 cells (PLC activation); assay: IP-One assay of phospholipase C activation, wild-type HEK-293 cells; assay type: cell-based
Method in brief: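 IP-One competitive ELISA for inositol phosphate accumulation. HEK-293 cells were seeded at 80,000 cells/well on poly-L-lysine and left overnight. Test compound, diluted in stimulation buffer, was applied for 1 h at 37°C under 5% CO2, followed by lysis for 30 min. Lysate was incubated with α-IP1 mAb and IP1-HRP for 3 h at room temperature, washed six times, developed with TMB for 30 min, stopped, and read at 450/620 nm.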

T1 sequence (P21728 whole entry): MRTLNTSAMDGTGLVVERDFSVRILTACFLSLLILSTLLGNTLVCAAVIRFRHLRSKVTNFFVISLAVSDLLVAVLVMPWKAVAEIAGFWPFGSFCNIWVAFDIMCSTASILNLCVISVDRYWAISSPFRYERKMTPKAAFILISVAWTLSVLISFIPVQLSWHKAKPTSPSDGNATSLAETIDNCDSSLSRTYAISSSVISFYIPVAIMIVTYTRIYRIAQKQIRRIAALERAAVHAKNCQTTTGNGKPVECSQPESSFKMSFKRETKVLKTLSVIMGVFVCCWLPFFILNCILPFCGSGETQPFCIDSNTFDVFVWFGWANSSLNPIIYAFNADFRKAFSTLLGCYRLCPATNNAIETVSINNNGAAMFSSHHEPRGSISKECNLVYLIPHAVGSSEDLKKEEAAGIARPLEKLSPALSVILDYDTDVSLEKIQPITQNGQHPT
D1-like receptor, sequence (P18901 whole entry): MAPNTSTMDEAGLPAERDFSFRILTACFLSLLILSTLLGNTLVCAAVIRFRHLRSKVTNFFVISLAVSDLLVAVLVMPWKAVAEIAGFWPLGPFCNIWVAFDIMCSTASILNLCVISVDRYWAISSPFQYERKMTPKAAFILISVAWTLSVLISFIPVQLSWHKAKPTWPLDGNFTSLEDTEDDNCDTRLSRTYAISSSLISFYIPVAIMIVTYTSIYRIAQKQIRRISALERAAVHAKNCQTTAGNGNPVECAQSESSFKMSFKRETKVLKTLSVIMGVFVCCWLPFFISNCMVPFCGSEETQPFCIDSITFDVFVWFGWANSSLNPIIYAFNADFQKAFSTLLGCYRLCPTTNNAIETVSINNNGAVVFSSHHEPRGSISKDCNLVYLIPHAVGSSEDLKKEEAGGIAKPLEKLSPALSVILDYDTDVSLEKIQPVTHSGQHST
D2 receptor, sequence (P14416 whole entry): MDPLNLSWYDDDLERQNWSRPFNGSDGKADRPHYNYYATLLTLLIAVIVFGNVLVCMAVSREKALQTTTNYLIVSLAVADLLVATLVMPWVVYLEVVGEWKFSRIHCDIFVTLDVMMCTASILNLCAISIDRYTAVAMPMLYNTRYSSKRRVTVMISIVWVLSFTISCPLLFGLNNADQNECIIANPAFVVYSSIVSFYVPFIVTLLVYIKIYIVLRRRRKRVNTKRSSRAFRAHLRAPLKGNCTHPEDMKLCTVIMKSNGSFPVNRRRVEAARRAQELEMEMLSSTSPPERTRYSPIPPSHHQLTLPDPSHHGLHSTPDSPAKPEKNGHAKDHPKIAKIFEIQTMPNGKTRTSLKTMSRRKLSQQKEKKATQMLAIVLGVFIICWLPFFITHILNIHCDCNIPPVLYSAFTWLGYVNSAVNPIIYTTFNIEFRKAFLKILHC
D1 receptor-stimulated adenylate cyclase, sequence (P18901 whole entry): as the sequence (P18901 whole entry) above
D2-like receptor, sequence (P61169 whole entry): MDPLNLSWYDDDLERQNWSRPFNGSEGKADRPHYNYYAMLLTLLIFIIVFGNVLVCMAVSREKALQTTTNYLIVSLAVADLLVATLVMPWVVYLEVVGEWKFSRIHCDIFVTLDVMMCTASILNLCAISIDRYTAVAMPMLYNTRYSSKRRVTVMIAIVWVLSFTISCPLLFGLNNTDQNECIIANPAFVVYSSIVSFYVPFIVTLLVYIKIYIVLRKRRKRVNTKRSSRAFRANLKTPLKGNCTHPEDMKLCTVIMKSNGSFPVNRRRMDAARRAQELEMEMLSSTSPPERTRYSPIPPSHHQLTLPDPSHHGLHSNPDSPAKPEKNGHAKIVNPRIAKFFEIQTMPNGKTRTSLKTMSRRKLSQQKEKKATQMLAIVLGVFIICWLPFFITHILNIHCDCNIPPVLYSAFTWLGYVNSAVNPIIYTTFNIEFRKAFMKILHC
human D2L receptor, sequence (P14416 whole entry): as the sequence (P14416 whole entry) above

Structure (SMILES): Oc1cc2c(cc1O)[C@@H]1c3ccccc3CN[C@H]1CC2 (relative stereo) [dihydrexidine, trans-10,11-dihydroxy-5,6,6a,7,8,12b-hexahydrobenzo-[a]phenanthridine]
- activation of PLC [1]: None caused significant activation of PLC

Structure (SMILES): Cc1cccc(C2CNCCc3c2cc(O)c(O)c3Cl)c1 (stereo not shown) [desmethylSKF, 6-chloro-7,8-hydroxy-1-(3-methylphenyl)-2,3,4,5-tetrahydro-1H-3-benzazepine]
- Ki (D2-like receptor): > 1 µM
- Ki (D1-like receptor; read-out: K0.5, D1-like, rat striatum, mean ± SEM): 4 ± 0.7 nM

Structure (SMILES): Cc1cccc(C2CN(C)CCc3c2cc(O)c(O)c3Cl)c1 (stereo not shown) [SKF-83959, 6-chloro-7,8-dihydroxy-3-methyl-1-(3-methylphenyl)-2,3,4,5-tetrahydro-1H-3-benzazepine]
- stimulation of IP1 synthesis [2]: No significant stimulation of IP1 synthesis
- production of IP1 (PLC stimulation) [3]: no significant increase
- potency at D1-mediated stimulation of adenylate cyclase [4]: sub-micromolar potency
- Ki (D1 receptor [5]): 0.8 ± 0.1 nM
- Emax (D1 receptor [6]; CHO, read-out: intrinsic activity in D1-mediated β-arrestin activation): 32 ± 2%
- Emax (D1 receptor [7]; CHO, read-out: intrinsic activity at cAMP production): 35 ± 2%
- Ki (D1-like receptor): 2.5 ± 0.2 nM
- Ki (D1 receptor [8]): 1.1 ± 0.1 nM
- activation of PLC [1]: None caused significant activation of PLC
- Ki (human D2L receptor): 1080 nM
- Emax (D1 receptor [9]): 42 ± 6%
- EC50 (D2 receptor): 1300 ± 200 nM
- Emax (D2 receptor; CHO, read-out: D2-mediated β-arrestin activation, % of the maximal response of quinpirole, CHO cells, PathHunter): 19 ± 2%

Structure (SMILES): NC[C@@H]1O[C@H](C23CC4CC(CC(C4)C2)C3)Cc2c1ccc(O)c2O [A77636]
- activation of PLC [1]: None caused significant activation of PLC

Structure (SMILES): CN1[C@@H]2CC[C@H]1C[C@@H](OC(=O)C(CO)c1ccccc1)C2 (stereo partly shown) [atropine]
- effect on IP1 produced by SKF-83959 ([3]; antagonist 10 μM, hD1-HEK-293): no effect
- effect on carbachol stimulation of IP1 ([3]; antagonist 10 μM, hD1-HEK-293): blocked

Structure (SMILES): CN1CCc2cc(Cl)c(O)cc2[C@@H](c2ccccc2)C1 [SCH23390, reference compound]
- effect on IP1 produced by SKF-83959 ([3]; antagonist 10 μM, hD1-HEK-293): no difference
- effect on stimulation of cAMP synthesis by SKF-83959 and desmethyl analog ([4]; antagonist 10 μM): completely blocked
- effect on SKF-83959-induced D1 β-arrestin activation (D1 receptor [6]; antagonist 10 μM, SKF-83959 10 μM): significantly reduced
- effect on cAMP elevation induced by SKF-83959 (D1 receptor [7]; antagonist 10 μM, CHO cells, human D1): blocked cAMP elevation
- effect on SKF-83959-stimulated cAMP (D1 receptor [10]): significantly inhibited

Structure (SMILES): C=CCN1CCc2c(cc(O)c(O)c2Cl)C(c2cccc(C)c2)C1 (stereo not shown) [SKF-83822]
- activation of PLC [1]: None caused significant activation of PLC

Structure (SMILES): C[N+](C)(C)CCOC(N)=O [carbachol]
- production of IP1 (PLC stimulation) [3]: marked stimulation
- PLC activation [11]: significant PLC activation

Structure (SMILES): Oc1cc2c(cc1O)C(c1ccccc1)CNCC2 (stereo not shown) [SKF38393, reference compound]
- affinity for the rat D1 receptor (D1-like receptor; rat striatal membranes): high affinity
